Blank lines part the entries; values can stand above or below the molecule they belong to.
Legend:
[1] = target: CHERP (SCAF6) (UniProt Q8IWX8); assay: GST-CTD pull-down, label-free LC-MS/MS; settings: reference: GST-CTD, buffer with no kinase; sites S2
[2] = test system: Ser2/Thr4 phosphorylation on RNA polymerase II, HEK293 cells; assay: Western blot of Pol II phosphorylation after flavopiridol; assay type: cell-based, human; settings: time course (Figure S10A)
[3] = test system: CHERP recruitment to the genome, HEK293 cells; assay: ChIP-seq of CHERP; assay type: cell-based, human; settings: 2μM flavopiridol, HA-CHERP in HEK293 cells, HA antibody ChIP-seq
[4] = test system: Pol II (RPB1, pSer2, pThr4), HEK293 cells; assay: Co-immunoprecipitation with Pol II; assay type: cell-based, human; settings: HEK293 extracts, western blot, at least three independent replicates
Procedure, shortened: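 Protein G beads were loaded overnight at 4°C with 3 µg antibody or control IgG. 250 µg protein was bound for 2 h, washed three times, eluted by boiling 5 min in 2× SDS buffer, then immunoblotted.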

[5] = test system: pSer2 Pol II and CHERP in HEK293 cells; assay: Immunofluorescence colocalization of CHERP and pSer2 Pol II; assay type: cell-based, human; settings: transfected HEK293 cells, confocal, no flavopiridol, N = 7
Procedure, shortened: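 HEK293 cells were transfected (Fugene, 1:3 plasmid:reagent) with HA-CHERP or HA-CHERPΔCID, fixed 15 min in 1% formaldehyde at room temperature, and permeabilized with 0.2% Triton X-100. They were blocked 30 min in 2% BSA, then given primary antibody and Alexa Fluor 488/568 secondary, 1 h each at room temperature. Pearson coefficients were computed with threshold, from 7 cells across at least two biological replicates.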

fold change [1]: 2.9
Molecule: yeast CTD (GST-yCTD 26x) CTD, 26 heptad repeats GST-CTD treated with DYRK1A

Molecule: CN1CC[C@H](c2c(O)cc(O)c3c(=O)cc(-c4ccccc4Cl)oc23)[C@H](O)C1 [flavopiridol]
Ser2/Thr4 phosphorylation on RNA polymerase II [2]: caused Ser2/Thr4 phosphorylation to be reduced
CHERP recruitment to the genome with flavopiridol [3]: great reduction of CHERP recruitment to the genome

B1: CHERP: calcium homeostasis endoplasmic reticulum protein; endogenous or HA-tagged full-length (protein)
chain: MEMPLPPDDQELRNVIDKLAQFVARNGPEFEKMTMEKQKDNPKFSFLFGGEFYSYYKCKLALEQQQLICKQQTPELEPAATMPPLPQPPLAPAAPIPPAQGAPSMDELIQQSQWNLQQQEQHLLALRQEQVTAAVAHAVEQQMQKLLEETQLDMNEFDNLLQPIIDTCTKDAISAGKNWMFSNAKSPPHCELMAGHLRNRITADGAHFELRLHLIYLINDVLHHCQRKQARELLAALQKVVVPIYCTSFLAVEEDKQQKIARLLQLWEKNGYFDDSIIQQLQSPALGLGQYQATLINEYSSVVQPVQLAFQQQIQTLKTQHEEFVTSLAQQQQQQQQQQQQLQMPQMEAEVKATPPPPAPPPAPAPAPAIPPTTQPDDSKPPIQMPGSSEYEAPGGVQDPAAAGPRGPGPHDQIPPNKPPWFDQPHPVAPWGQQQPPEQPPYPHHQGGPPHCPPWNNSHEGMWGEQRGDPGWNGQRDAPWNNQPDAAWNSQFEGPWNSQHEQPPWGGGQREPPFRMQRPPHFRGPFPPHQQHPQFNQPPHPHNFNRFPPRFMQDDFPPRHPFERPPYPHRFDYPQGDFPAEMGPPHHHPGHRMPHPGINEHPPWAGPQHPDFGPPPHGFNGQPPHMRRQGPPHINHDDPSLVPNVPYFDLPAGLMAPLVKLEDHEYKPLDPKDIRLPPPMPPSERLLAAVEAFYSPPSHDRPRNSEGWEQNGLYEFFRAKMRARRRKGQEKRNSGPSRSRSRSKSRGRSSSRSNSRSSKSSGSYSRSRSRSCSRSYSRSRSRSRSRSRSSRSRSRSQSRSRSKSYSPGRRRRSRSRSPTPPSSAGLGSNSAPPIPDSRLGEENKGHQMLVKMGWSGSGGLGAKEQGIQDPIKGGDVRDKWDQYKGVGVALDDPYENYRRNKSYSFIARMKARDECK
co-immunoprecipitation with Pol II or its phosphorylation forms [4]: interacted with total Pol II
colocalization correlation value (Pearson), CHERP vs pSer2 Pol II [5]: 0.77
